# In the library only some 2.7% were active in any assay of this set; here they are far more common.
# sPLA2-III inh: human group III sPLA2 inhibitors, primary screen, biochemical, QFRET, BODIPY PC-A2 liposome substrate; Group 3 secretory phospholipase A2 (Homo sapiens), Q9NZ20; QFRET BODIPY PC-A2 liposome hydrolysis, fluorescence; inhibition, % at 12.2 µM; 370,000 tested, 0.56% active; AID 743126, 2013;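 active means inhibition above mean plus 3 SD of compounds lying within the high and low control bounds, cut at about 19% in these data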
# Target sequence (Q9NZ20 whole entry, looked up): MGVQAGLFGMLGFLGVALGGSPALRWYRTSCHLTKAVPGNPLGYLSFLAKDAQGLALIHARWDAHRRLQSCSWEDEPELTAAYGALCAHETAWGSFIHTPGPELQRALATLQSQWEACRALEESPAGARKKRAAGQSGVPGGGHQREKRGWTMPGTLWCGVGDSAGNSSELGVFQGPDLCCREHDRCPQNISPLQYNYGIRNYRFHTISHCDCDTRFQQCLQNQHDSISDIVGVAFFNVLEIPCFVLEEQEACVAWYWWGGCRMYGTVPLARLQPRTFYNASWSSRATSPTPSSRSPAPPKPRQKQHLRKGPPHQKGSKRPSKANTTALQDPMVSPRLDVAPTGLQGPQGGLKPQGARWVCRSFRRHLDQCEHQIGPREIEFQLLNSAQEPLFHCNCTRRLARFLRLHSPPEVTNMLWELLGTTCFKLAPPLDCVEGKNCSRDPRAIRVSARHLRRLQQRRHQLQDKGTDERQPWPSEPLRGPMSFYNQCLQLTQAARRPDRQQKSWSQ
# NR1D1 modulator: modulators of Rev-erb alpha DNA binding, primary screen, biochemical, FITC-DNA, fluorescence polarization, uHTS; Nuclear receptor subfamily 1 group D member 1 (Homo sapiens), P20393; Rev-erbα–FITC-DNA binding, 90 min; activity, % at 10 µM; 370,000 tested, 0.79% active;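 active means activity above about 14%, limit read from the data; passing the limit was not always enough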
# bovine MsrA act: bovine MsrA enzyme activators, primary screen, biochemical, absorbance, HTS; Methionine sulfoxide reductase A (Bos taurus); purified bovine MsrA, absorbance read-out; activation, % at 10.6 µM; 360,000 tested, 0.3% active; in the data active means activation above about 7.5%
# ASAP1 GAP inh: inhibitors of human ASAP1 ArfGAP activity, primary screen, biochemical, fluorescence polarization. 360,000 tested, 0.19% active. ASAP1-stimulated ARF1 GTP hydrolysis, GDP FP detection. inhibition, % at 16.5 µM. AID 624377, 2012; in the data active means inhibition above about 25%
# ARFGAP1 inh: inhibitors of rat ARFGAP1 GAP activity, primary screen, biochemical, fluorescence polarization, GDP tracer; ADP-ribosylation factor GTPase-activating protein 1 (Rattus norvegicus), Q62848; Arfgap1-stimulated ARF1 GTP hydrolysis, GDP FP detection; inhibition, % at 16.5 µM; 360,000 tested, 0.26% active;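 active means inhibition above a per-plate limit, mean inhibition of low control wells plus 3 SD, cut at about 25% in these data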
# Target sequence (Q62848 1-136 limits assumed): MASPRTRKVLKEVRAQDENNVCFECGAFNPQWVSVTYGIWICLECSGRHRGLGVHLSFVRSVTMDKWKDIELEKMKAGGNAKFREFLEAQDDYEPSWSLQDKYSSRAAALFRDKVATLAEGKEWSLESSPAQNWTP
#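 material = rat Arfgap1 catalytic domain, aa 1-136 | also added = human ARF1(Δ1-17)-GTP substrate | compound dosing = one concentration, 16.5 µM, DMSO 1.26% | times = GTP hydrolysis reaction 2 h at 25 °C | measured by = FP, GDP Alexa 633 tracer displaced from anti-GDP antibody, 620/688 nm | evaluation = percent inhibition of Arfgap1-stimulated GTP hydrolysis | replication = single well per compound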
# MsrA inhibitor: bovine MsrA enzyme inhibitors, primary screen, biochemical, absorbance, HTS | Methionine sulfoxide reductase A (Bos taurus) | purified bovine MsrA, absorbance read-out | inhibition, % at 15.5 µM | 360,000 tested, 0.75% active; in the data active means inhibition above about 4.5%
# Numbers stand for hits; 0 = inactive; - = no result shown.
SMILES,sPLA2-III inh,NR1D1 modulator,bovine MsrA act,ASAP1 GAP inh,ARFGAP1 inh,MsrA inhibitor
O=C(N/N=C/c1ccc(N2CCOCC2)cc1)c1cccs1,0,0,0,0,0,4.6
Nc1ccccc1SC(CC(=O)c1ccccc1)c1cccc([N+](=O)[O-])c1 (centres undefined),0,0,8.1,0,0,0
Cc1cccc(C(=O)Nc2nc3ncccn3c2-c2ccc(F)c(F)c2)c1,0,0,-,-,-,-
Fc1ccc(-c2n[nH]c(=S)n2-c2ccc3c(c2)OCCO3)cc1,0,0,0,0,0,0
O=C(N/N=C/c1ccc2c(c1)OCO2)c1ccc(NC(=O)c2ccccc2Cl)cc1,0,0,0,0,0,5.2
CCC(=O)OCCCN1C(=O)CCC12CCC(C)CC2 (centres undefined),0,0,-,-,-,-
C#CCN1C(=O)C(O)(CC(=O)/C=C/C=C/c2ccccc2)c2ccccc21 (centres undefined),0,0,0,0,0,0
Cc1ccc(C(=O)N/C(=C\c2ccc3c(c2)OCO3)C(=O)Nc2ccc(C(=O)O)cc2)cc1,0,0,0,0,0,4.6
Cc1ccc(-c2cc(-c3nnc(SCC(=O)Nc4ccccc4-c4ccccc4)n3N)[nH]n2)cc1,0,0,-,-,-,-
OCCN1C[C@@H](O)[C@@H](O)C(O)C1CO (some centres undefined),-,0,-,-,-,-
Cc1cc(=O)[nH]c(SCC(=O)Nc2cccc(Cl)c2F)n1,0,0,-,-,-,-
CN(C(=O)[C@@H](C1CC1)[C@@H](O)c1ccc2ccccc2c1)c1ccccc1,0,0,-,-,-,-
CCSc1n[nH]c(=S)s1,0,0,8.5,0,0,0
CCCC(=O)OCCNc1cc(Sc2nccn2C)c2nonc2c1[N+](=O)[O-],19.3,0,0,0,0,0
CCOc1cc([N+](=O)[O-])cc(/C=C2/NC(=O)N(Cc3ccccc3F)C2=O)c1O,0,0,0,0,0,4.6
COc1ccc2c(c1)CCCN2C(=O)C1CCCN(S(=O)(=O)c2ccc(Br)s2)C1 (centres undefined),0,0,-,-,-,-
O=C(OCc1cn(Cc2ccc(C(F)(F)F)cc2)nn1)N1CCCC1,0,0,-,-,-,-
COc1cccc(OC)c1C(=O)Nn1c(C2CCC2)nc2ccccc2c1=O,0,0,9.4,0,0,0
O=C(N/N=C/c1cc2c(cc1[N+](=O)[O-])OCO2)c1ccc2c(c1)OCO2,0,0,0,0,0,0
CCN(CC(=O)NCc1ccc(Cl)cc1)C(=O)c1cnc(Cl)c(Cl)c1,0,0,0,0,0,0
CN(C)c1ccc(/C=C/c2ccc3ccccc3[n+]2C)cc1,19.5,0,0,0,0,0
Oc1cccc(/C=N/N(Cc2ccccc2)c2ccccc2)c1,0,0,0,0,0,0
CN(C)CCOc1cc(Cl)cc(Cl)c1,0,0,0,0,0,0
CC(=O)c1ccc(N2CCN(C(=O)C3CCN(S(=O)(=O)c4cccs4)CC3)CC2)cc1,0,0,0,0,0,4.6
COc1cccc(C(C)(O)c2nc(-c3cccc(C(F)(F)F)c3)cs2)c1 (centres undefined),0,0,0,0,0,0
SMILES,sPLA2-III inh,NR1D1 modulator,bovine MsrA act,ASAP1 GAP inh,ARFGAP1 inh,MsrA inhibitor
COc1ccc(Cn2cc(CN3[C@@H](Cc4ccccc4)COc4cc(Br)ccc4S3(=O)=O)nn2)cc1,0,0,-,-,-,-
COC(=O)[C@@]1(C(C)C)N=C(c2cc(OC)c(OC)c(OC)c2)[C@]2(O1)C(=O)N(Cc1cn(Cc3ccccc3)nn1)c1ccc(F)cc12,0,0,-,-,-,-
C=CCn1c(CSCc2ccc(F)cc2)n[nH]c1=S,0,0,0,0,0,0
CN1CCc2cc3c(c4c2[C@H]1[C@H](O)c1ccccc1-4)OCO3,0,0,36.8,0,0,0
CN(C)CCCNc1nc(-c2ccc(Cl)cc2)nc2ccccc12,0,0,0,0,0,6.0
COc1ccc(N2CCN(CCCNC(=O)CCc3cccc(Cl)c3)CC2)cc1,0,0,-,-,-,-
CC(C)c1ccc2oc(=O)cc(CN3CCCCC3)c2c1,0,0,0,0,0,0
CC(C)c1cccc(C(C)C)c1NC(=O)COC(=O)C1CCC1,0,0,0,0,0,0
CSc1nc2nccc(/C=C\c3ccccc3)n2n1,0,0,0,0,0,4.9
O=C(O)CC1(CC(=O)Nc2ccc3c(c2)C(=O)OC3)CCCCC1,0,0,0,0,0,0
Cc1cccc(-c2cccc3c4c([nH]c23)[C@@H]2C[C@H](N(C)C(=S)Nc3ccc(C#N)cc3)[C@H]([C@H](C)O)CN2CC4)c1,0,0,-,-,-,-
COc1ccc(/C=N/N=C(\N)c2nonc2N)cc1OC,0,0,0,0,0,4.6
COc1ccc2c(c1)OC[C@H]1[C@H]2N2C(=O)c3ccccc3NC(=O)[C@@]2(C)[C@H]1c1ccccc1,38.6,0,0,0,0,0
O=C(O)C/C(=C\c1cc(Br)cs1)c1nc2ccccc2o1,0,0,0,0,0,4.6
CCc1ccc(C(=O)/C=C2\Sc3ccccc3NC2=O)cc1,41.0,0,0,0,0,0
CCOC(=O)Nc1ccc2c(COC(=O)C(NS(=O)(=O)c3ccc(Cl)cc3)C(C)O)cc(=O)oc2c1 (centres undefined),0,0,0,0,0,4.6
CC(=O)C1=C(O)C=C(c2ccco2)CC1c1ccco1 (centres undefined),0,0,0,0,0,4.8
CN(Cc1ccccc1)C(=O)CSc1cc(=O)n(C)c2ccccc12,0,0,0,0,0,0
CN(C)c1nc(NCc2ccccc2)nc(SCC(=O)Nc2ccccc2)n1,0,0,18.0,0,0,0
COc1ccc(N(C(=O)c2ccco2)C(C(=O)NC2CCCC2)c2ccc(C)cc2)c(OC)c1 (centres undefined),0,0,0,0,0,0
O=C(c1cccc(N2C(=O)c3ccccc3C2=O)c1)N1CCCCCC1,0,0,0,0,0,0

# High-throughput results as filed in PubChem.
